Laboratory results reported in ChEMBL document CHEMBL1155347, “Synthesis and antimicrobial activities of novel quinoline derivatives carrying 1,2,4-triazole moiety” (2009).
≈ marks a conversion by molar mass, not a printed value.

Columns and labels:
Assay type in all cases: functional
Pseudomonas aeruginosa [1] = test: Antibacterial activity against Pseudomonas aeruginosa ATCC 27853 after 16 to 18 hrs by serial plate dilution method
In short: (§1)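 Drug serially diluted in Mueller–Hinton broth in tubes, adjusted to pH 5.0 with phosphate buffer. Inoculated with standardized bacterial suspension and incubated 16–18 h at 37 °C. MIC taken as lowest concentration with no visible growth.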

Escherichia coli [2] = test: Antibacterial activity against Escherichia coli ATCC 25922 at MIC after 3 to 4 days by agar well diffusion method
Aspergillus fumigatus [3] = test: Antifungal activity against Aspergillus fumigatus NCIM 902 at MIC after 3 to 4 days by agar well diffusion method
In short: (§2)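 Sabouraud agar (peptone, D-glucose, agar; pH 5.7) seeded with spore suspension made by transferring a loopful of fungus to 3 mL normal saline. Excess decanted, plates dried 1 h at 37 °C. Compounds in DMSO at MIC added to punched wells; DMSO control. Triplicate plates kept 3–4 days at 37 °C.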

Staphylococcus aureus [4] = test: Antibacterial activity against Staphylococcus aureus ATCC 25923 at MIC after 3 to 4 days by agar well diffusion method
[5] = test system: Trichophyton mentagrophytes; test: Antifungal activity against recultured Trichophyton mentagrophytes at MIC after 3 to 4 days by agar well diffusion method; in short: as §2
Aspergillus fumigatus [6] = test: Antifungal activity against Aspergillus fumigatus NCIM 902 by serial plate dilution method
Pseudomonas aeruginosa [7] = test: Antibacterial activity against Pseudomonas aeruginosa ATCC 27853 at MIC after 3 to 4 days by agar well diffusion method
Aspergillus flavus [8] = test: Antifungal activity against Aspergillus flavus NCIM 524 at MIC after 3 to 4 days by agar well diffusion method; in short: as §2
Klebsiella pneumoniae [9] = test: Antibacterial activity against recultured Klebsiella pneumoniae after 16 to 18 hrs by serial plate dilution method; in short: as §1
Klebsiella pneumoniae [10] = test: Antibacterial activity against recultured Klebsiella pneumoniae at MIC after 3 to 4 days by agar well diffusion method
[11] = test system: Trichophyton mentagrophytes; test: Antifungal activity against recultured Trichophyton mentagrophytes by serial plate dilution method
Staphylococcus aureus [12] = test: Antibacterial activity against Staphylococcus aureus ATCC 25923 after 16 to 18 hrs by serial plate dilution method; in short: as §1
Talaromyces marneffei [13] = test: Antifungal activity against recultured Penicillium marneffei at MIC after 3 to 4 days by agar well diffusion method; in short: as §2
Escherichia coli [14] = test: Antibacterial activity against Escherichia coli ATCC 25922 after 16 to 18 hrs by serial plate dilution method; in short: as §1
Talaromyces marneffei [15] = test: Antifungal activity against recultured Penicillium marneffei by serial plate dilution method
Aspergillus flavus [16] = test: Antifungal activity against Aspergillus flavus NCIM 524 by serial plate dilution method

SMILES | MIC (Pseudomonas aeruginosa [1]) [µg/mL] | inhibition zone (IZ) (Escherichia coli [2]) [mm] | inhibition zone (IZ) (Aspergillus fumigatus [3]) [mm] | inhibition zone (IZ) (Staphylococcus aureus [4]) [mm] | inhibition zone (IZ) [5] [mm] | MIC (Aspergillus fumigatus [6]) [µg/mL] | inhibition zone (IZ) (Pseudomonas aeruginosa [7]) [mm] | inhibition zone (IZ) (Aspergillus flavus [8]) [mm] | MIC (Klebsiella pneumoniae [9]) [µg/mL] | inhibition zone (IZ) (Klebsiella pneumoniae [10]) [mm] | MIC [11] [µg/mL] | MIC (Staphylococcus aureus [12]) [µg/mL] | inhibition zone (IZ) (Talaromyces marneffei [13]) [mm] | MIC (Escherichia coli [14]) [µg/mL] | MIC (Talaromyces marneffei [15]) [µg/mL] | MIC (Aspergillus flavus [16]) [µg/mL]
FC(F)(F)c1cccc2c(N3CCN(C4CCCCC4)CC3)c(-c3nnc(S)n3Cc3ccccc3)cnc12 | 50 (≈ 90.5 µM) | <10 | <10 | 16 | <10 | 50 (≈ 90.5 µM) | <10 | <10 | 50 (≈ 90.5 µM) | <10 | 50 (≈ 90.5 µM) | 6.25 (≈ 11.3 µM) | <10 | 50 (≈ 90.5 µM) | 50 (≈ 90.5 µM) | 50 (≈ 90.5 µM)
OCCCC1CCN(c2c(-c3nnc(S)n3-c3ccccc3)cnc3c(C(F)(F)F)cccc23)CC1 | 50 (≈ 97.4 µM) | 16 | <10 | 16 | <10 | 50 (≈ 97.4 µM) | <10 | <10 | 50 (≈ 97.4 µM) | <10 | 50 (≈ 97.4 µM) | 6.25 (≈ 12.2 µM) | <10 | 12.5 (≈ 24.3 µM) | 50 (≈ 97.4 µM) | 50 (≈ 97.4 µM)
FC(F)(F)c1cccc2c(NC3CC3)c(-c3nnc(S)n3Cc3ccccc3)cnc12 | 6.25 (≈ 14.2 µM) | 20 | 16 | 16 | 20 | 6.25 (≈ 14.2 µM) | 16 | 16 | 6.25 (≈ 14.2 µM) | 16 | 6.25 (≈ 14.2 µM) | 6.25 (≈ 14.2 µM) | 16 | 6.25 (≈ 14.2 µM) | 6.25 (≈ 14.2 µM) | 6.25 (≈ 14.2 µM)
O=C(O)c1cn(C2CC2)c2cc(N3CCNCC3)c(F)cc2c1=O [CIPROFLOXACIN] |  | 30 |  | 22 |  |  | 25 |  | 6.25 (≈ 18.9 µM) | 23 |  |  |  |  |  | 
COCCn1c(S)nnc1-c1cnc2c(C(F)(F)F)cccc2c1NCCC(C)(C)C | 50 (≈ 110 µM) | <10 | 16 | <10 | 20 | 6.25 (≈ 13.8 µM) | <10 | 16 | 50 (≈ 110 µM) | <10 | 6.25 (≈ 13.8 µM) | 50 (≈ 110 µM) | 16 | 50 (≈ 110 µM) | 6.25 (≈ 13.8 µM) | 6.25 (≈ 13.8 µM)
COCCn1c(S)nnc1-c1cnc2c(C(F)(F)F)cccc2c1N1CC(C)OC(C)C1 (configuration not stated) | 6.25 (≈ 13.4 µM) | 20 | 16 | 16 | 20 | 6.25 (≈ 13.4 µM) | 16 | 16 | 6.25 (≈ 13.4 µM) | 16 | 6.25 (≈ 13.4 µM) | 6.25 (≈ 13.4 µM) | 16 | 6.25 (≈ 13.4 µM) | 6.25 (≈ 13.4 µM) | 6.25 (≈ 13.4 µM)
NCCN1CCN(c2c(-c3nnc(S)n3Cc3ccccc3)cnc3c(C(F)(F)F)cccc23)CC1 | 50 (≈ 97.4 µM) | 20 | <10 | <10 | <10 | 50 (≈ 97.4 µM) | <10 | <10 | 50 (≈ 97.4 µM) | <10 | 50 (≈ 97.4 µM) | 50 (≈ 97.4 µM) | <10 | 6.25 (≈ 12.2 µM) | 50 (≈ 97.4 µM) | 50 (≈ 97.4 µM)
COCCn1c(S)nnc1-c1cnc2c(C(F)(F)F)cccc2c1Cl | 12.5 (≈ 32.2 µM) | 16 | 10 | 10 | 10 | 12.5 (≈ 32.2 µM) | 10 | 10 | 12.5 (≈ 32.2 µM) | 12 | 12.5 (≈ 32.2 µM) | 12.5 (≈ 32.2 µM) | 10 | 6.25 (≈ 16.1 µM) | 12.5 (≈ 32.2 µM) | 12.5 (≈ 32.2 µM)
